Laboratory results reported in ChEMBL document CHEMBL5038590, “Discovery of G Protein-Biased Ligands against 5-HT7R” (J Med Chem, 2021).

Columns and labels:
[1] = tested on: Mus musculus; experiment: Effect on wild type mouse assessed as time taken for duration of self grooming at 30 mg/kg, ip after 30 mins under 40 lux lighting (reference value: 43.7 +/- 10.8 sec); type: functional; settings: 0.5 h
[2] = tested on: Mus musculus; experiment: Effect on shank3-/- mouse model of autism spectrum disorder assessed as time taken for duration of self grooming at 30 mg/kg, ip after 30 mins under 40 lux lighting (reference value: 224 +/- 47.4 sec); type: functional; settings: 0.5 h
[3] = biological target: T1, 5-hydroxytryptamine receptor 7 (Homo sapiens, UniProt P34969); experiment: Displacement of [3H] D-lysergic acid diethylamide from 5-HT7R (unknown origin) transfected in HEK293 cells incubated for 1.5 hrs by microbeta scintillation counter analysis; type: cell-based
T1 sequence (P34969 whole entry): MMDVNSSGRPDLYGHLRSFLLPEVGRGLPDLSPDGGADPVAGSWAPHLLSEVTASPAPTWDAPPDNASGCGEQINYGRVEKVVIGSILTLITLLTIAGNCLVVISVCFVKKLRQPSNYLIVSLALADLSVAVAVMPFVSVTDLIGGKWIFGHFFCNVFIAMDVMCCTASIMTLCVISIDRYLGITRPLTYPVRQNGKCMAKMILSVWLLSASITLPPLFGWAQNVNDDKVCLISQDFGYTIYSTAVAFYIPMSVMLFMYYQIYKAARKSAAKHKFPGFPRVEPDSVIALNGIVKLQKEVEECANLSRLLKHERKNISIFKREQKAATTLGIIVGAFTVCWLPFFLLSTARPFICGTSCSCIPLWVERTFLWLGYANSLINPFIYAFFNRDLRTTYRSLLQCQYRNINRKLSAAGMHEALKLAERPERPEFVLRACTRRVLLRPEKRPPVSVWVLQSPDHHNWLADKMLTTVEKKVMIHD

[4] = biological target: 5-hydroxytryptamine receptor 2A (Homo sapiens, UniProt P28223); experiment: Binding affinity to 5-HT2AR (unknown origin)
Sequence of 5-hydroxytryptamine receptor 2A (P28223 whole entry): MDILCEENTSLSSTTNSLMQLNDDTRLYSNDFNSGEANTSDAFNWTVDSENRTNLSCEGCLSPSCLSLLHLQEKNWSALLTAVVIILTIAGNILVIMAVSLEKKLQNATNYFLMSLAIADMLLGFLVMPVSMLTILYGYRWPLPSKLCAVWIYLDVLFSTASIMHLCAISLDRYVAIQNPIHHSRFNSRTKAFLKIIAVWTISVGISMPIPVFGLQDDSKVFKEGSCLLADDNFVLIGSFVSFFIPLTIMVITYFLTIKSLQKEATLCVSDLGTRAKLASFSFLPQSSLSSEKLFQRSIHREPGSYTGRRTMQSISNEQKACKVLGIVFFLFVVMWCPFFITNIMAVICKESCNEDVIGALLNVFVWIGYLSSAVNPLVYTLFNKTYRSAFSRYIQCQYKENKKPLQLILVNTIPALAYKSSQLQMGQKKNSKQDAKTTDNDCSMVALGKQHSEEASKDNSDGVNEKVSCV
In short: (§1)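 Run by the NIMH Psychoactive Drug Screening Program as competition radioligand binding on crude membranes of cells expressing the recombinant receptor. Eleven dilutions (0.05 nM–50 μM, prepared at 5× assay concentration) were made in 50 mM Tris-HCl, 10 mM MgCl₂, 1 mM EDTA, pH 7.4. Incubation was 1.5 h at rt in the dark, followed by GF/B filtration (0.3% PEI) and scintillation counting. IC₅₀ was converted to Ki; at least triplicate.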

[5] = biological target: T2, 5-hydroxytryptamine receptor 1A (Homo sapiens, UniProt P08908); experiment: Binding affinity to 5-HT1AR (unknown origin); in short: as §1
T2 sequence (P08908 whole entry): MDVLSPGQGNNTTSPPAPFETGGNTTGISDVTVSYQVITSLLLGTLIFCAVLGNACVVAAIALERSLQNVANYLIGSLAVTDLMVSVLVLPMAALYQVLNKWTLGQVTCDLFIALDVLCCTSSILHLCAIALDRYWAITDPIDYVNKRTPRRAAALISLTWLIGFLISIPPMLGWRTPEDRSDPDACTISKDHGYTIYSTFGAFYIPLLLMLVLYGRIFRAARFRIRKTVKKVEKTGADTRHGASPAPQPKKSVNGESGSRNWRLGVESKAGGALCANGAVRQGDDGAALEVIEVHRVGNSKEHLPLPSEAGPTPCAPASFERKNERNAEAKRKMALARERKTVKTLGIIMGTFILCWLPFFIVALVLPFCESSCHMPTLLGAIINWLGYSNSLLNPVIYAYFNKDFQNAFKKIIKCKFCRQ

[6] = biological target: T1, 5-hydroxytryptamine receptor 7; experiment: Agonist activity at 5-HT7R (unknown origin) transfected in HEK293 cells expressing tTA-dependent luciferase reporter and beta arrestin 2-TEV fusion gene assessed as beta arrestin recruitment incubated for 22 hrs by Tango assay; type: functional, cell-based
[7] = biological target: T1, 5-hydroxytryptamine receptor 7
[8] = biological target: T3, 5-hydroxytryptamine receptor 2C (Homo sapiens, UniProt P28335); experiment: Binding affinity to 5-HT2CR (unknown origin); in short: as §1
T3 sequence (P28335 whole entry): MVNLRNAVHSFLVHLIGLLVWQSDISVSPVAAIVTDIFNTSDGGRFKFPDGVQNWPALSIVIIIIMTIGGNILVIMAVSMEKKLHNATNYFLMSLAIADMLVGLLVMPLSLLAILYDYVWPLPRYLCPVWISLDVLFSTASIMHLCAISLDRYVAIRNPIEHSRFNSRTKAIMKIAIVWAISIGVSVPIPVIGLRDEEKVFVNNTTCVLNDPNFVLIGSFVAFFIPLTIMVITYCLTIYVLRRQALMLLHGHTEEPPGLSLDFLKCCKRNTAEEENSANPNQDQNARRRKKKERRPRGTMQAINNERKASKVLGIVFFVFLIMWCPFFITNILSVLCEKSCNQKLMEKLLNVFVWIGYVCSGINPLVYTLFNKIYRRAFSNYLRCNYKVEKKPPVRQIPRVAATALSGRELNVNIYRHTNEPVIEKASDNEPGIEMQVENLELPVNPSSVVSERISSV

[9] = biological target: 5-hydroxytryptamine receptor 1E (Homo sapiens, UniProt P28566); experiment: Binding affinity to 5-HT1ER (unknown origin); in short: as §1
Sequence of 5-hydroxytryptamine receptor 1E (P28566 whole entry): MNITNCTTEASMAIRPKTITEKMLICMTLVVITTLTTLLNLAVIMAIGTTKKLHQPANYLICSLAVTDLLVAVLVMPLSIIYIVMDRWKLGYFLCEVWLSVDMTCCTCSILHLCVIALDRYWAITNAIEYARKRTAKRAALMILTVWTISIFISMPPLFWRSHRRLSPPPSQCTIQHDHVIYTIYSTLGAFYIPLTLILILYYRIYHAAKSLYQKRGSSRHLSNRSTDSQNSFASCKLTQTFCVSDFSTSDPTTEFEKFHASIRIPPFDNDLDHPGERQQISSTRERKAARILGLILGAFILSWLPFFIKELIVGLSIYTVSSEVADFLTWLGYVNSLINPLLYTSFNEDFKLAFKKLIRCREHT

[10] = biological target: 5-hydroxytryptamine receptor 1B (Homo sapiens, UniProt P28222); experiment: Binding affinity to 5-HT1BR (unknown origin); in short: as §1
Sequence of 5-hydroxytryptamine receptor 1B (P28222 whole entry): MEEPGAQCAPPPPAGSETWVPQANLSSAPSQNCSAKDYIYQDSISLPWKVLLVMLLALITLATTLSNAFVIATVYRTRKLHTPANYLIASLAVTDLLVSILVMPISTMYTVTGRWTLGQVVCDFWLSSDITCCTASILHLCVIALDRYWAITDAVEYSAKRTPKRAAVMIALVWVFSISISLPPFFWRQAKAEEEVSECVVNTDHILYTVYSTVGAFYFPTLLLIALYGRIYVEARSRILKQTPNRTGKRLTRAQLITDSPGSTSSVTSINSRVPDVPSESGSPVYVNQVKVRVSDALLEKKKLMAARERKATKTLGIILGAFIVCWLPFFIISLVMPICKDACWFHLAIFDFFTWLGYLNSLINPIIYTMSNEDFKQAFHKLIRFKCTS

[11] = biological target: T4, 5-hydroxytryptamine receptor 3A (Homo sapiens, UniProt P46098); experiment: Binding affinity to 5-HT3R (unknown origin); in short: as §1
T4 sequence (P46098 whole entry): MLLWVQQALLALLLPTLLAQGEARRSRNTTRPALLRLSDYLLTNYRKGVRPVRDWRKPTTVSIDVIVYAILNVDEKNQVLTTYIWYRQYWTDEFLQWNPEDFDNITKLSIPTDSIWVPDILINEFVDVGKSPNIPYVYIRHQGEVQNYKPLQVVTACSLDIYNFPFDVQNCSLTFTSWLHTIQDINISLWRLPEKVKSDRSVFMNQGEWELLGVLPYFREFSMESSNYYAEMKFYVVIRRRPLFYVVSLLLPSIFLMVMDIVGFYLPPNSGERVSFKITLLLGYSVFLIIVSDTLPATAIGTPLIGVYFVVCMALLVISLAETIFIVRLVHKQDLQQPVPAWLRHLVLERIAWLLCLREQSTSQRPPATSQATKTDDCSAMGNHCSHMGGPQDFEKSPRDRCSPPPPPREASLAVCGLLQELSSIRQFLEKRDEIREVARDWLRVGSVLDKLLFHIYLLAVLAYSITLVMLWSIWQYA

[12] = biological target: 5-hydroxytryptamine receptor 1D (Homo sapiens, UniProt P28221); experiment: Binding affinity to 5-HT1DR (unknown origin); in short: as §1
Sequence of 5-hydroxytryptamine receptor 1D (P28221 whole entry): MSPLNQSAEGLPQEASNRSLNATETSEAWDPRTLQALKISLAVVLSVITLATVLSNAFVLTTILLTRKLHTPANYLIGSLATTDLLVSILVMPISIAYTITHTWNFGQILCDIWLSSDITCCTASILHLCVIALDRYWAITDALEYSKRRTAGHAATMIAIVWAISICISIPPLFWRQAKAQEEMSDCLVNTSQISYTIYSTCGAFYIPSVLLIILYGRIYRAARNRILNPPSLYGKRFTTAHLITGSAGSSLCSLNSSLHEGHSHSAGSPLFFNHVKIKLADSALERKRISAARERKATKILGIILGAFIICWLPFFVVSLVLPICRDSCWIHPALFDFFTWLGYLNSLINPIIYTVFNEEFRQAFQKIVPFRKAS

[13] = biological target: 5-hydroxytryptamine receptor 6 (Homo sapiens, UniProt P50406); experiment: Binding affinity to 5-HT6R (unknown origin); in short: as §1
Sequence of 5-hydroxytryptamine receptor 6 (P50406 whole entry): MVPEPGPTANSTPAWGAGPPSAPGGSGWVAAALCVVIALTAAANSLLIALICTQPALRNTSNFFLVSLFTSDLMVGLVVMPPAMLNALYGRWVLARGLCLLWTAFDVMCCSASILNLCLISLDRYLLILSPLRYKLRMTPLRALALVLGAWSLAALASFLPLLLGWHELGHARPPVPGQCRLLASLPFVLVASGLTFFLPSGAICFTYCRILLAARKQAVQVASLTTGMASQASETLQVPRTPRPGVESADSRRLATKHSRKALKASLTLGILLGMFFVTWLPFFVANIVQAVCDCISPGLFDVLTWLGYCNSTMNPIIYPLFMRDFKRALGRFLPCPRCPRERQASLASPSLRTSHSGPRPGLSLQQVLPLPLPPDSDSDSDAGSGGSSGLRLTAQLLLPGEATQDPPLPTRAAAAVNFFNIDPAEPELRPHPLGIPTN

[14] = biological target: 5-hydroxytryptamine receptor 5A (Homo sapiens, UniProt P47898); experiment: Binding affinity to 5-HT5AR (unknown origin); in short: as §1
Sequence of 5-hydroxytryptamine receptor 5A (P47898 whole entry): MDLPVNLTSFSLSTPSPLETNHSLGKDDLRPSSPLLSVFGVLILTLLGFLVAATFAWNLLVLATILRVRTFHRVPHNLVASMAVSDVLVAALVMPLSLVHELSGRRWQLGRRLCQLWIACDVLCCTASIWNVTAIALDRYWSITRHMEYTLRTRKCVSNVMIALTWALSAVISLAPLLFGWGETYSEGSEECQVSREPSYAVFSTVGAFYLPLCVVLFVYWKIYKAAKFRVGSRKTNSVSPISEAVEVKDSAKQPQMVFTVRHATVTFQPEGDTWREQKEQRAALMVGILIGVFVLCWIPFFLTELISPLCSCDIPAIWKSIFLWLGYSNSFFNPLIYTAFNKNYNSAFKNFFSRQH

[15] = biological target: 5-hydroxytryptamine receptor 2B (Homo sapiens, UniProt P41595); experiment: Binding affinity to 5-HT2BR (unknown origin); in short: as §1
Sequence of 5-hydroxytryptamine receptor 2B (P41595 whole entry): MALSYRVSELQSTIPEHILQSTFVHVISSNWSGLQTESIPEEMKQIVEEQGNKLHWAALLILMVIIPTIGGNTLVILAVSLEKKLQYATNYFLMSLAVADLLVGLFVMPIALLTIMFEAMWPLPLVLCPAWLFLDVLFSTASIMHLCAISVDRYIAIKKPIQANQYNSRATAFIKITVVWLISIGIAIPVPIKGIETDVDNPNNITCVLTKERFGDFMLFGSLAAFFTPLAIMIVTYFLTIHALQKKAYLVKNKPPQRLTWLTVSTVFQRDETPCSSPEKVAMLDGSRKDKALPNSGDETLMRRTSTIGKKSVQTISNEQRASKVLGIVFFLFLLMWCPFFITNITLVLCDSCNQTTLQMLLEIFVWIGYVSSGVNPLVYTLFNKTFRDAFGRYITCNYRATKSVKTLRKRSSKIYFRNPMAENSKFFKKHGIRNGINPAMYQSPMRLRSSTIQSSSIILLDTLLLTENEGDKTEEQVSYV

| Structure (SMILES) | Time [1] | Time [2] | Ki ([3]; read-out: pKi (converted)) | Ki [4] | Ki [5] | EC50 ([6]; read-out: EC50) | EC50 [7] | Ki [8] | Ki [9] | Ki [10] | Ki [11] | Ki [12] | Ki [13] | Ki [14] | Ki [15] | Ki ([3]; read-out: Ki) | EC50 ([6]; hek293) |
| --- | --- | --- | --- | --- | --- | --- | --- | --- | --- | --- | --- | --- | --- | --- | --- | --- | --- |
| CC1CCN(CC[C@H]2CCCN2S(=O)(=O)c2cccc(O)c2)CC1 | 29.3 s | 181 s | – | – | – | – | – | – | – | – | – | – | – | – | – | – | – |
| COc1ccccc1-c1cc(CN(C)C)ccc1Cl | – | – | 0.02 µM | 0.36 µM | 2.1 µM | 0.48 µM | 1.1 µM | 0.27 µM | 4.1 µM | 0.83 µM | 1 µM | 1.3 µM | 0.44 µM | 0.22 µM | 0.011 µM | – | – |
| CNCc1ccc(Cl)c(-c2ccccc2OC)c1 | – | – | – | 0.38 µM | 1.7 µM | 0.15 µM | 0.46 µM | 0.2 µM | 2.4 µM | 1.2 µM | > 10 µM | 1.2 µM | 1.3 µM | 0.42 µM | 0.013 µM | – | – |
| Cc1nn(C)c(C)c1-c1cccc(CCN(C)C)c1 | – | – | – | – | – | 0.021 µM | 0.083 µM | – | – | – | – | – | – | – | – | 0.0013 µM | – |
| CCN(CC)Cc1ccc(Cl)c(-c2ccccc2OC)c1 | – | – | – | > 10 µM | 1.7 µM | – | – | 0.82 µM | > 10 µM | > 10 µM | > 10 µM | > 10 µM | 2 µM | 0.23 µM | 0.067 µM | 0.11 µM | Not Active |
| COc1ccccc1-c1cc(CCN(C)C)ccc1Cl | – | – | – | 0.25 µM | 0.28 µM | 0.056 µM | 0.084 µM | > 10 µM | 2.2 µM | 0.074 µM | > 10 µM | 0.086 µM | 1 µM | 0.38 µM | 0.28 µM | 0.0025 µM | – |
| CCNCc1ccc(Cl)c(-c2ccccc2OC)c1 | – | – | – | 0.91 µM | 0.84 µM | – | – | 0.045 µM | > 10 µM | 0.21 µM | > 10 µM | 0.22 µM | 1.4 µM | 1.8 µM | 0.019 µM | – | – |
| COc1ccccc1-c1cc(C2CCNC2)ccc1Cl (stereo not drawn) | – | – | – | 0.34 µM | 0.096 µM | – | – | > 10 µM | 0.77 µM | 0.41 µM | 0.59 µM | 0.0034 µM | 0.4 µM | 0.97 µM | 0.05 µM | – | – |
| CCCNCc1ccc(Cl)c(-c2ccccc2OC)c1 | – | – | – | 0.67 µM | 0.42 µM | – | – | 0.2 µM | > 10 µM | 0.64 µM | > 10 µM | 0.22 µM | 3.5 µM | 0.12 µM | 0.012 µM | – | – |
| CCCN(CCC)Cc1ccc(Cl)c(-c2ccccc2OC)c1 | – | – | – | > 10 µM | 0.4 µM | – | – | 2.6 µM | > 10 µM | > 10 µM | > 10 µM | > 10 µM | > 10 µM | > 10 µM | 0.08 µM | > 10 µM | Not Active |
| COc1ccccc1-c1cc(C2CCN(C)C2)ccc1Cl (stereo not drawn) | – | – | – | 1.2 µM | 0.2 µM | – | – | 0.92 µM | 4.1 µM | 0.012 µM | 0.42 µM | 0.019 µM | > 10 µM | 1 µM | 0.17 µM | – | – |
| CCN(CC)CCc1ccc(Cl)c(-c2ccccc2OC)c1 | – | – | – | 0.68 µM | 0.084 µM | – | 1.9 µM | > 10 µM | 6.7 µM | 0.16 µM | > 10 µM | 0.0084 µM | > 10 µM | 2.1 µM | 0.32 µM | 0.025 µM | Not Active |
| CCCCNCCc1ccc(Cl)c(-c2ccccc2OC)c1.Cl | – | – | – | 0.57 µM | 0.22 µM | – | – | > 10 µM | > 10 µM | 0.28 µM | > 10 µM | 0.11 µM | > 10 µM | 2.4 µM | 0.13 µM | 0.064 µM | Not Active |
| CNCCc1ccc(Cl)c(-c2ccccc2OC)c1 | – | – | – | 0.17 µM | 0.28 µM | 0.071 µM | 0.073 µM | > 10 µM | 0.18 µM | 0.084 µM | > 10 µM | 0.0033 µM | 0.74 µM | 0.91 µM | 0.069 µM | 0.0016 µM | – |
| CCCNCCc1ccc(Cl)c(-c2ccccc2OC)c1.Cl | – | – | 0.00851 µM | 0.6 µM | 0.14 µM | – | 1 µM | > 10 µM | > 10 µM | 0.25 µM | > 10 µM | 0.041 µM | > 10 µM | 0.24 µM | 0.17 µM | 0.0087 µM | Not Active |
| CCCN(CCC)CCc1ccc(Cl)c(-c2ccccc2OC)c1 | – | – | – | 1.2 µM | 0.065 µM | – | 1.4 µM | > 10 µM | > 10 µM | 0.16 µM | > 10 µM | 0.038 µM | > 10 µM | 2.9 µM | 0.23 µM | 0.02 µM | Not Active |
| CCCCNCc1ccc(Cl)c(-c2ccccc2OC)c1 | – | – | – | 0.28 µM | – | – | – | 0.31 µM | > 10 µM | > 10 µM | > 10 µM | 2 µM | 0.24 µM | 0.36 µM | 0.015 µM | 0.052 µM | Not Active |
